In ChEMBL document CHEMBL3632599, “2-((Benzimidazol-2-yl)thio)-1-arylethan-1-ones: Synthesis, crystal study and cancer stem cells CD133 targeting potential” (Eur J Med Chem, 2015):
Calls of active or inactive are those of the source. No cut-off for these calls is given here.

How the values were obtained:
[1] = system: HT-29; assay: Cytotoxicity against human HT-29 cells assessed as growth inhibition after 48 hrs by WST-1 assay; type: functional, cell-based; conditions: HT-29, 48 h
Outline: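 HT-29 human colon cancer cells kept in RPMI 1640 with 10% FBS, penicillin, streptomycin and 2 mmol/L L-glutamine. Seeded at 0.4*10⁴/well, left overnight, then medium replaced with fresh medium holding the test concentrations for 48 h. WST-1 added, 4 h at 37 °C, formazan read at 450 nm. IC₅₀ taken relative to untreated controls; mean ± SD of three separate experiments.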

[2] = system: HT-29; assay: Inhibition of cell surface expression of CD133 in human HT-29 cells at 10 uM by flow cytometric analysis relative to control; type: functional
Outline: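 HT-29 cells exposed to compound at 10 µM, then harvested, washed and stained with APC-conjugated anti-CD133 monoclonal antibody. Analysed by flow cytometry (BD LSR II), with debris and cell clusters excluded by forward- and side-scatter gating. Reported as % inhibition of […] relative to untreated cells; mean ± SD of three separate experiments.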

SMILES | IC50 [1] [µM] | inhibition at 10 µM [2] [%] | inhibition [2]
O=c1[nH]cc(F)c(=O)[nH]1 [FLUOROURACIL] | 15.8 | – | –
Cc1ccc(C(=O)CSc2nc3ccccc3[nH]2)cc1 | 34.5 | 40 | –
O=C(CSc1nc2ccccc2[nH]1)c1ccccc1 | 38.5 | – | inactive
O=C(CSc1nc2ccccc2[nH]1)c1ccc2c(c1)OCO2 | 36.8 | 51.2 | –
O=C(CSc1nc2ccccc2[nH]1)c1ccc(Br)cc1 | 43 | – | inactive
COc1ccc(C(=O)CSc2nc3ccccc3[nH]2)cc1OC | 19.1 | 52.6 | –
O=C(CSc1nc2ccccc2[nH]1)c1ccco1 | 24.6 | 56.8 | –
COc1ccc(C(=O)CSc2nc3ccccc3[nH]2)c(OC)c1OC | 18.8 | 50.1 | –
O=C(CSc1nc2ccccc2[nH]1)c1ccc([N+](=O)[O-])cc1 | 57 | – | inactive
CCOc1ccc(C(=O)CSc2nc3ccccc3[nH]2)cc1 | > 100 | 55.1 | –
O=C(CSc1nc2ccccc2[nH]1)c1ccc(F)cc1 | 78.7 | – | inactive
O=C(CSc1nc2ccccc2[nH]1)c1cccs1 | 23.9 | 55.6 | –
COc1ccccc1C(=O)CSc1nc2ccccc2[nH]1 | 36.1 | 34.9 | –
O=C(CSc1nc2ccccc2[nH]1)c1ccc(O)cc1 | 19.2 | – | inactive
COc1ccc(C(=O)CSc2nc3ccccc3[nH]2)cc1 | 25.2 | 52.5 | –
COc1ccc(C(=O)CSc2nc3ccccc3[nH]2)cc1O | 33 | 49.7 | –
